Measured values pooled from the literature.
Protocols differ between the studies behind these lines.
CFTR: Cystic fibrosis transmembrane conductance regulator (CFTR, Homo sapiens, UniProt P13569)
ADORA2B: Adenosine receptor A2b (ADORA2B, Homo sapiens, UniProt P29275)
PKN3: Serine/threonine-protein kinase N3 (PKN3, Homo sapiens, UniProt Q6P5Z2)

CC(=NNC(=O)CNc1ccc2ccccc2c1)c1cc(Br)c(O)c(Br)c1
inhibition (CFTR; ion current; inhibitor; 50 µM): 100%

CCCCCC(C)N1CCCn2c1nc1c2c(=O)n(C)c(=O)n1C (stereo not shown)
inhibition (ADORA2B; ligand displacement; radioligand; 10 µM; cell membranes): -3%

CC(Nc1ccc2ccccc2c1)C(=O)NN=Cc1cc(Br)c(O)c(Br)c1 (stereo not shown)
inhibition (CFTR; ion current; inhibitor; 50 µM): 80%

C#CCN1CCCn2c1nc1c2c(=O)n(C)c(=O)n1C
inhibition (ADORA2B; ligand displacement; radioligand; 10 µM; cell membranes): 29%

Oc1cccc(Nc2nc(-c3ccc(F)cc3F)cs2)c1
inhibition (ADORA2B; cell-free assay; 10 µM): -11.9%

O=C(CNc1cccc2ccccc12)NN=Cc1cc(Br)c(O)c(Br)c1O
inhibition (CFTR; ion current; inhibitor; 50 µM): 86%

CN1CCCn2c1nc1c2c(=O)n(C)c(=O)n1C
inhibition (ADORA2B; ligand displacement; radioligand; 10 µM; cell membranes): 6%

Cn1cncc1C1=CN(c2ncnc3[nH]cnc23)CCS1
inhibition (PKN3; enzyme activity; inhibitor; radiometric; 50 nM): 18.6%

CCCCCN1CCCn2c1nc1c2c(=O)n(C)c(=O)n1C
inhibition (ADORA2B; ligand displacement; radioligand; 10 µM; cell membranes): -3%

CC(C)OC(=O)NC(C)(C)c1csc(-c2ccc(F)cc2)n1
inhibition (N-terminal Xaa-Pro-Lys N-methyltransferase 1 (Homo sapiens, UniProt Q9BV86); enzyme activity; inhibitor; fluorescence; 100 µM): < 50%

CC(/C=C/C(=O)NO)=C\[C@@H](C)C(=O)c1ccc(N(C)C)cc1
inhibition (Histone deacetylase 11 (HDAC11, Homo sapiens, UniProt Q96DB2); enzyme activity; inhibitor; fluorescence; 20 µM): < 50%

CCN(c1cc(C#CCN2CCOCC2)cc(C(=O)NCc2c(C)cc(C)[nH]c2=O)c1C)[C@H]1CC[C@H](N(C)CCOC)CC1
inhibition (Histone-lysine N-methyltransferase, H3 lysine-79 specific (DOT1L, Homo sapiens, UniProt Q8TEK3); enzyme activity; inhibitor; 1 µM): 1%

C=CCN1CCCn2c1nc1c2c(=O)n(C)c(=O)n1C
inhibition (ADORA2B; ligand displacement; radioligand; 10 µM; cell membranes): 6%

O=C(c1ccc(Cl)cc1)N(Cc1ccccc1)C1CCCCC1
inhibition (ADORA2B; cell-free assay; 10 µM): -5.4%

Cn1cnc(Br)c1C1=CN(c2ncnc3[nH]cnc23)CCS1
inhibition (PKN3; enzyme activity; inhibitor; radiometric; 50 nM): 29.2%

CN(C)C1CCN(CC#Cc2nn(C3CCCC3)c3nc(NCc4ccccc4)ncc23)C1 (stereo not shown)
inhibition (RAF proto-oncogene serine/threonine-protein kinase (RAF1, Homo sapiens, UniProt P04049, Y340D/Y341D); enzyme activity; inhibitor; FRET; 0.1 µM): -5%

O=C(CNc1ccc(Cl)cc1)NN=Cc1cc(Br)c(O)c(Br)c1
inhibition (CFTR; ion current; inhibitor; 50 µM): 95%

COc1cc(NC(C)=O)c(Cl)cc1C(=O)Nc1nccs1
inhibition (Prostaglandin E2 receptor EP2 subtype (PTGER2, Homo sapiens, UniProt P43116); cell-free assay; 10 µM): 36.3%

CC(C)CN1CCCn2c1nc1c2c(=O)n(C)c(=O)n1C
inhibition (ADORA2B; ligand displacement; radioligand; 10 µM; cell membranes): 5%

O=C(CNc1cccc2ccccc12)NN=Cc1cc(Br)c(O)c(Br)c1
inhibition (CFTR; ion current; inhibitor; 50 µM): 87%

CCCCN1CCCn2c1nc1c2c(=O)n(C)c(=O)n1C
inhibition (ADORA2B; ligand displacement; radioligand; 10 µM; cell membranes): 3%

CC(=NNC(=O)CNc1ccc2ccccc2c1)c1cc(Br)c(O)c(Br)c1O
inhibition (CFTR; ion current; inhibitor; 50 µM): 81%
